Results as given in ChEMBL document CHEMBL1806357, “A regioselective synthesis of some new pyrazol-1'-ylpyrazolo[1,5-a]pyrimidines in aqueous medium and their evaluation as antimicrobial agents” (2011).
≈ marks a conversion by molar mass, not a printed value.

Experiments:
Format in all cases: functional
Escherichia coli [1] = experiment: Antibacterial activity against Escherichia coli ATCC 8739 at 2 mg/ml after 24 hrs by agar-well diffusion technique; conditions: ATCC 8739, 24 h, read-out: DIZ
Summary of the method: (§1)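 Agar-well diffusion used MHA seeded with 24 h cultures at 0.5 McFarland (1 × 10^6 CFU/ml). 100 µl of compound (2 mg/ml in DMSO, filter-sterilized) went into each 6 mm well. Plates were incubated upright at 37 ± 1 °C for 24 h, and the inhibition zone diameter was measured in mm. DMSO was the negative control. Values are the mean of three replicates.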

Pseudomonas aeruginosa [2] = experiment: Antibacterial activity against Pseudomonas aeruginosa ATCC 25668 at 2 mg/ml after 24 hrs by agar-well diffusion technique; conditions: ATCC 25668, 24 h, read-out: DIZ; summary of the method: as §1
Staphylococcus aureus [3] = experiment: Antibacterial activity against Staphylococcus aureus ATCC 9144 at 2 mg/ml after 24 hrs by agar-well diffusion technique; conditions: ATCC 9144, 24 h, read-out: DIZ; summary of the method: as §1
Bacillus cereus [4] = experiment: Antibacterial activity against Bacillus cereus ATCC 11778 at 2 mg/ml after 24 hrs by agar-well diffusion technique; conditions: ATCC 11778, 24 h, read-out: DIZ; summary of the method: as §1
Escherichia coli [5] = experiment: Antibacterial activity against Escherichia coli ATCC 8739 after 24 hrs by broth microdilution method; conditions: ATCC 8739, 24 h
Pseudomonas aeruginosa [6] = experiment: Antibacterial activity against Pseudomonas aeruginosa ATCC 25668 after 24 hrs by broth microdilution method; conditions: ATCC 25668, 24 h
Staphylococcus aureus [7] = experiment: Antibacterial activity against Staphylococcus aureus ATCC 9144 after 24 hrs by broth microdilution method; conditions: ATCC 9144, 24 h
Bacillus cereus [8] = experiment: Antibacterial activity against Bacillus cereus ATCC 11778 after 24 hrs by broth microdilution method; conditions: ATCC 11778, 24 h
Aspergillus terreus [9] = experiment: Antifungal activity against Aspergillus terreus at 10 ug/ml after 7 days by poisoned food technique relative to control
Summary of the method: (§2)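 Poisoned food technique with soil-isolated fungi on PDA. Compound from a 1 mg/ml DMSO stock was added to molten agar at 40 ± 2 °C to give 10, 50, 100 or 200 µg/ml. A 6 mm mycelial disc from a 6-day culture was placed centrally, and plates were held at 28 ± 1 °C. Radial growth was measured after 7 days, and % inhibition was calculated against PDA/DMSO control, in triplicate.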

Aspergillus terreus [10] = experiment: Antifungal activity against Aspergillus terreus at 50 ug/ml after 7 days by poisoned food technique relative to control; summary of the method: as §2
Aspergillus terreus [11] = experiment: Antifungal activity against Aspergillus terreus at 100 ug/ml after 7 days by poisoned food technique relative to control; summary of the method: as §2
Aspergillus terreus [12] = experiment: Antifungal activity against Aspergillus terreus at 200 ug/ml after 7 days by poisoned food technique relative to control; summary of the method: as §2
Alternaria alternata [13] = experiment: Antifungal activity against Alternaria alternata at 10 ug/ml after 7 days by poisoned food technique relative to control; summary of the method: as §2
Alternaria alternata [14] = experiment: Antifungal activity against Alternaria alternata at 50 ug/ml after 7 days by poisoned food technique relative to control; summary of the method: as §2
Alternaria alternata [15] = experiment: Antifungal activity against Alternaria alternata at 100 ug/ml after 7 days by poisoned food technique relative to control; summary of the method: as §2
Alternaria alternata [16] = experiment: Antifungal activity against Alternaria alternata at 200 ug/ml after 7 days by poisoned food technique relative to control; summary of the method: as §2
Fusarium oxysporum [17] = experiment: Antifungal activity against Fusarium oxysporum at 10 ug/ml after 7 days by poisoned food technique relative to control; summary of the method: as §2
Fusarium oxysporum [18] = experiment: Antifungal activity against Fusarium oxysporum at 50 ug/ml after 7 days by poisoned food technique relative to control; summary of the method: as §2
Fusarium oxysporum [19] = experiment: Antifungal activity against Fusarium oxysporum at 100 ug/ml after 7 days by poisoned food technique relative to control; summary of the method: as §2
Fusarium oxysporum [20] = experiment: Antifungal activity against Fusarium oxysporum at 200 ug/ml after 7 days by poisoned food technique relative to control; summary of the method: as §2
Helminthosporium [21] = experiment: Antifungal activity against Helminthosporium sp. at 10 ug/ml after 7 days by poisoned food technique relative to control; summary of the method: as §2
Helminthosporium [22] = experiment: Antifungal activity against Helminthosporium sp. at 50 ug/ml after 7 days by poisoned food technique relative to control; summary of the method: as §2
Helminthosporium [23] = experiment: Antifungal activity against Helminthosporium sp. at 100 ug/ml after 7 days by poisoned food technique relative to control; summary of the method: as §2
Helminthosporium [24] = experiment: Antifungal activity against Helminthosporium sp. at 200 ug/ml after 7 days by poisoned food technique relative to control; summary of the method: as §2
Helminthosporium [25] = experiment: Antifungal activity against Helminthosporium sp. at 10 ug/ml after 7 days by poisoned food technique relative to 10 ug/ml mancozeb
Alternaria alternata [26] = experiment: Antifungal activity against Alternaria alternata at 10 ug/ml after 7 days by poisoned food technique relative to 10 ug/ml mancozeb
Fusarium oxysporum [27] = experiment: Antifungal activity against Fusarium oxysporum at 10 ug/ml after 7 days by poisoned food technique relative to 10 ug/ml mancozeb

Cc1cc(C)n2nc(-n3nc(C)cc3C)cc2n1
zone of inhibition at 2000 µg/mL (Escherichia coli [1]): 7 mm | zone of inhibition at 2000 µg/mL (Pseudomonas aeruginosa [2]): 7 mm | zone of inhibition at 2000 µg/mL (Staphylococcus aureus [3]): 7 mm | zone of inhibition at 2000 µg/mL (Bacillus cereus [4]): 7 mm | MIC (Escherichia coli [5]): > 400 µg/mL | MIC (Pseudomonas aeruginosa [6]): > 400 µg/mL | MIC (Staphylococcus aureus [7]): 400 µg/mL (≈ 1660 µM) | MIC (Bacillus cereus [8]): > 400 µg/mL | Activity (Aspergillus terreus [9]): 9.87% | Activity (Aspergillus terreus [10]): 33.7% | Activity (Aspergillus terreus [11]): 68.5% | Activity (Aspergillus terreus [12]): 73.2% | Activity (Alternaria alternata [13]): 47.5% | Activity (Alternaria alternata [14]): 69.5% | Activity (Alternaria alternata [15]): 71.6% | Activity (Alternaria alternata [16]): 73.1% | Activity (Fusarium oxysporum [17]): 56% | Activity (Fusarium oxysporum [18]): 67% | Activity (Fusarium oxysporum [19]): 67% | Activity (Fusarium oxysporum [20]): 71.9% | Activity (Helminthosporium [21]): 42.2% | Activity (Helminthosporium [22]): 66.6% | Activity (Helminthosporium [23]): 79.2% | Activity (Helminthosporium [24]): 79.2% | fold change (FC) (Helminthosporium [25]): 3.4 | fold change (FC) (Alternaria alternata [26]): 2.6 | fold change (FC) (Fusarium oxysporum [27]): 2
